Assay outcomes as filed in PubChem.
CCR6 antag: CCR6 receptor antagonists, primary screen, cell-based, CHO-K1, luminescence, beta-arrestin, uHTS. AID 493098, 2011. inhibition, % at 20 µM. CHO-K1 CCR6 PathHunter beta-arrestin, CCL20-stimulated. 340,000 tested, 0.49% active;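 active means compounds whose inhibition of the agonist-driven luminescence signal at 20 µM reaches about 50%, limit read from the data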;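 further: cells stimulated with CCL20 at 14 nM final; plate controls were DMSO with CCL20 for no effect and DMSO without agonist for full effect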
APJ ag: agonists of human apelin receptor APJ, primary screen, CHO-K1 cells, PathHunter beta-arrestin, luminescence | P35414 | activation, % at 20 µM | 0% DMSO wells, 100% apelin | 330,000 tested, 0.11% active;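 active means activation more than six SD over the plate average, tested at 20 µM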;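 further: 0% = DMSO alone and 100% = apelin-13 at 10 nM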
Target sequence (P35414 whole entry, looked up): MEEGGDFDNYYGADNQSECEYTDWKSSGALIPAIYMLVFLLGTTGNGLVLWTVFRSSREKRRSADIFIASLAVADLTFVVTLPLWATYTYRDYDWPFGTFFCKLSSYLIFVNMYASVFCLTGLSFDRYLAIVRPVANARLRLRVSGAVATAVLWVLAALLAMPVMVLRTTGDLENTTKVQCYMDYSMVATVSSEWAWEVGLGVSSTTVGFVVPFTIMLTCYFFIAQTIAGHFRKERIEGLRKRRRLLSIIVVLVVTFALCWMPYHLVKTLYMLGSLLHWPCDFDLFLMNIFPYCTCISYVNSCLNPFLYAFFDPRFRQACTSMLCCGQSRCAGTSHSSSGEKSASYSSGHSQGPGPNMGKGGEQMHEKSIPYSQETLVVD
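system = engineered CHO-K1 APJ arrestin reporter cells | input = 1000 cells per well | timing = overnight seeding, 90 min compound at 25 °C, 1 h detection | measured by = enzyme-fragment complementation luminescence | read-out = beta-arrestin recruitment to APJ as agonist activity, luminescent signal | control set = negative DMSO alone, positive Apelin-13 at 10 nM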
CXCR6 inh: CXCR6 receptor inhibitors, primary screen, cell-based, beta-arrestin, luminescence, CHO-K1 PathHunter, 1536-well | C-X-C chemokine receptor type 6 (Homo sapiens), O00574 | inhibition, % at 20 µM | 360,000 tested, 0.36% active | AID 602244, 2012; in the data active means inhibition above about 34%, passing the limit was not always enough;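 further: antagonist mode with CXCL16 agonist at 10 nM final; 0% = 10 nM CXCL16 with DMSO and 100% = unstimulated wells without agonist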
NTR1 ag: agonists of human NTR1, primary screen, imaging, U2OS cells, beta-arrestin-GFP, high content. NTR1-U2OS beta-arrestin-GFP spot imaging, agonist mode. activation, % at 20 µM. 330,000 tested, 0.17% active. AID 493036, 2011;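 active means activation at or above 40% of the spot to cytoplasm intensity ratio, with at least 20 cells analyzed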;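 further: 0% = DMSO without peptide and 100% = 100 nM NTR1 peptide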
APJ antagonist: antagonists of human apelin receptor APJ, primary screen, CHO-K1 cells, beta-arrestin complementation, luminescence; inhibition, % at 20 µM; 330,000 tested, 0.32% active; P35414; AID 2521, 2010;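 active means inhibition above about 40% at 20 µM, limit read from the data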;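 further: cells challenged with 10 nM apelin-13 agonist together with compound; plate controls were apelin-13 plus DMSO wells for no effect and DMSO wells lacking apelin-13 for full effect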
m5-HT2A agonist: mouse Htr2a agonists via beta-arrestin recruitment, primary screen, cell-based, luminescence; 360,000 tested, 0.66% active; AID 624169, 2012; activation, % at 7.6 µM; 5-hydroxytryptamine receptor 2A (Mus musculus), P35363; CHO-K1 mHTR2A beta-arrestin complementation; percent of 30 µM serotonin response;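 active means activation above a run cutoff, the mean activation of all tested compounds plus 3 SD, cut at about 14% in these data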;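 further: 0% = plate median of compound wells and 100% = 30 µM serotonin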
MOR ag counter: OPRM1 agonists via beta-arrestin recruitment, confirmation, counter-screen for mouse HTR2A agonist project, cell-based, luminescence, single concentration | shares compounds with m5-HT2A agonist | U2OS OPRM1 beta-arrestin PathHunter; DMSO 0%, DAMGO 9.3 µM 100% | 2,300 tested, 5.3% active | activation, % at 9.3 µM;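 active means mean activation above the mean of DMSO-only wells plus 3 SD, cut at about 0.5% in these data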
m5-HT2A ag conf: mouse HTR2A agonists, beta-arrestin recruitment, confirmation, cell-based, luminescence, CHO-K1 PathHunter, triplicate; shares compounds with m5-HT2A agonist; DMSO 0%, 30 µM serotonin 100%; activation, % at 7.6 µM; 2,300 tested, 19% active; AID 624381, 2012;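 active means mean activation across triplicates above the hit threshold derived in the original primary screen, cut at about 15% in these data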
The depositor's hits bear a star; . = not tested or not shown. Hits are enriched below; roughly 1.5% of the tested compounds scored in any of these assays.

SMILES	CCR6 antag	APJ ag	CXCR6 inh	NTR1 ag	APJ antagonist	m5-HT2A agonist	MOR ag counter	m5-HT2A ag conf
COc1ccc(NC(=O)CSc2nc3ccc(Nc4nc(N5CCOCC5)nc(N5CCOCC5)n4)cc3s2)cc1	7	1	5	8	-22	15*	0	18*
CCOC(=O)[C@H](CCc1ccccc1)N[C@@H](C)C(=O)N1[C@H](C(=O)O)C[C@@H]2CCC[C@@H]21	12	-3	-3	0	4	44*	-1	-1
CC(NC(=O)Nc1ccccc1C(F)(F)F)C1CCCO1 (centres undefined)	-15	-2	-8	-1	20	26*	0	3
CC1CC(c2ccccc2)NS(=O)(=O)O1 (centres undefined)	0	-6	-4	-4	10	4	.	.
CCc1nc2c(OCCC3CCCCC3)cccn2c1N(C)C(=O)C1CC1	.	.	10	.	.	1	.	.
CCOC(=O)N1CCC(N(CCOC)C(=O)Nc2ccc(CC)cc2)CC1	5	-4	-3	-1	7	-6	.	.
O=C(CN(c1ccc(F)cc1)S(=O)(=O)c1ccc2c(c1)OCCO2)N1CCOCC1	4	-2	-2	-1	-86	25*	-1	-2
CCN1C(=O)/C(=C2/C=CC=CN2C)SC1=S	5	-4	12	-2	-1	0	.	.
CCOc1cc(-c2c(C)c(C)nc(N)c2C#N)ccc1O	-20	-1	-8	2	-16	15*	0	24*
CNC[C@H](O)c1ccc(O)c(O)c1	1	7	-6	10	-1	50*	0	165*
Cc1cccc(NC(=O)C2Cc3ccccc3O/C2=N\O)c1 (centres undefined)	12	-2	-6	-1	7	16*	-1	-3
Cc1csc(NC(=O)CSc2ncn(-c3ccccc3)n2)n1	-2	-2	4	0	-7	21*	0	0
O=C(Nc1ccc(C(=O)N2CCCc3ccccc32)cc1)c1cccs1	18	1	5	0	9	3	.	.
Clc1ncc(CN2CCN(c3ccccc3)CC2)s1	0	-1	1	-2	-3	31*	-1	84*
COc1ccc(C2CC(=O)C=C(NNS(=O)(=O)c3ccc(C)cc3)C2)cc1 (centres undefined)	2	4	6	-1	-3	2	.	.
N#Cc1cc(Sc2ccccn2)c(Sc2ccccn2)cc1C#N	15	-2	5	-1	2	3	.	.
CC(Sc1ccc(Cl)cc1)C(=O)NCc1ccc2c(c1)OCO2 (centres undefined)	16	1	-11	-1	5	22*	-1	2
COc1ccc(-c2ccccc2)cc1NC(=O)[C@@H]1O[C@H](CO)[C@@H](O)[C@H]1O	.	.	6	.	.	1	.	.
CN(C)S(=O)(=O)c1ccc(Cl)c(NC(=O)CN2CCc3ccccc3C2)c1	8	-1	-3	2	-20	23*	0	82*
O=S(=O)(NC1=NCCCCC1)c1cc(F)ccc1F	16	-3	-3	-1	-3	22*	-1	2
OC(c1cc(C(F)(F)F)nc2c(C(F)(F)F)cccc12)C1CCCCN1 (centres undefined)	0	13	-13	10	-18	31*	1.3*	14
